Experimental data reported in ChEMBL document CHEMBL1148437, “Synthesis, structure-activity relationships, and mechanism of drug resistance of D- and L-beta-3'-fluoro-2',3'-unsaturated-4'-thionucleosides as anti-HIV agents” (J Med Chem, 2004).

Legend:
PBMC [1] = assay: Antiviral activity against drug-resistant HIV-1 virus (M184v) in Human peripheral blood mononuclear (PBM) cells; assay type: functional
Outline: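 PHA-stimulated (2-3 days) human PBM cells from seronegative donors infected 1 h in bulk with molecular clone HIV-1 M184Vpitt, then cultured with 10-fold serial compound dilutions in IL-2–supplemented RPMI-1640, 5 days, 37 °C, 5% CO2. Supernatant virus pelleted and assayed for RT activity (poly(rA)·oligo(dT), 3H-TTP, 2 h, 37 °C). EC50/EC90 from concentration-response curves by median effect method.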

PBMC [2] = assay: Antiviral activity against wild type HIV virus(xxBRU) in Human peripheral blood mononuclear (PBM) cells; assay type: functional
Outline: (§1)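 PHA-stimulated (2-3 days) human PBM cells from healthy seronegative donors, Ficoll-Hypaque isolated; bulk infection 1 h (HIV-1 LAI reference; xxBru clone), 100 TCID50/1×10^7 cells (flask) or 200 TCID50/6×10^5 cells/well; 10-fold serial dilutions; RPMI-1640, 16% FBS, IL-2, DEAE-dextran; 5 days 37 °C; supernatant RT activity (poly(rA)·oligo(dT), 3H-TTP); EC50/EC90 by median effect method.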

PBMC [3] = assay: (§2) Anti-HIV activity in Human peripheral blood mononuclear (PBM) cells; assay type: functional; outline: as §1
[4] = Compounds were evaluated for their potential toxic effect on uninfected […] cells; assay type: ADME, cell-based; conditions: Chlorocebus sabaeus
Outline: (§3)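 Uninfected cells were seeded in 10-fold serial drug dilutions: Vero at 5×10^3, CEM at 2.5×10^3 and PHA-stimulated PBM at 5×10^4 cells/well. Vero were incubated 3 days, CEM 4 days and PBM 5 days, at 37 °C in 5% CO2. MTT was added overnight, followed by solubilization for 5 h and reading at 570 nm. IC50 was derived by the median effect method.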

[5] = Compounds were evaluated for their potential toxic effect on uninfected PHA-stimulated human Peripheral blood mononuclear (PBM) cells; assay type: ADME; outline: as §3
[6] = Compounds were evaluated for their potential toxic effect on uninfected PHA-stimulated human T-lymphoblastoid cell line (CEM); assay type: ADME; outline: as §3
PBMC [7] = assay: as §2; assay type: functional, cell-based; outline: as §1

| SMILES | EC90 (PBMC [1]) | EC90 (PBMC [2]) | EC90 (PBMC [3]) | IC50 [4] | IC50 [5] | IC50 [6] | EC50 (PBMC [7]) |
| --- | --- | --- | --- | --- | --- | --- | --- |
| Cc1cn([C@H]2C[C@H](N=[N+]=[N-])[C@@H](CO)O2)c(=O)[nH]c1=O [ZIDOVUDINE] | 0.003 µM | 0.01 µM | 0.01 µM | 29 µM | > 100 µM | 14.3 µM |  |
| Nc1nc(=O)n([C@@H]2C=C(F)[C@H](CO)S2)cc1F | > 100 µM | 0.35 µM | 0.35 µM | 88.1 µM | > 100 µM | > 100 µM | 0.031 µM |
| Cc1cn([C@@H]2C=C(F)[C@H](CO)S2)c(=O)[nH]c1=O |  |  | > 100 µM | > 100 µM | > 100 µM | ≥ 100 µM | > 100 µM |
| Nc1ccn([C@@H]2CS[C@H](CO)O2)c(=O)n1 [LAMIVUDINE] |  | 0.08 µM |  |  |  |  |  |
| Nc1nc(=O)n([C@H]2C=C(F)[C@@H](CO)S2)cc1F |  |  | > 100 µM | > 100 µM | > 100 µM | > 100 µM | > 100 µM |
| OC[C@@H]1S[C@H](n2cnc3c(O)ncnc32)C=C1F |  |  | > 100 µM | > 100 µM | > 100 µM | > 100 µM | > 100 µM |
| Nc1ccn([C@H]2C=C(F)[C@@H](CO)S2)c(=O)n1 |  |  | > 100 µM | > 100 µM | > 100 µM | > 100 µM | > 100 µM |
| Cc1cn([C@H]2C=C(F)[C@@H](CO)S2)c(=O)[nH]c1=O |  |  | > 100 µM | > 100 µM | > 100 µM | > 100 µM | > 100 µM |
| Nc1ncnc2c1ncn2[C@@H]1C=C(F)[C@H](CO)S1 |  |  | 57 µM | > 100 µM | > 100 µM | > 100 µM | 14.9 µM |
| Nc1nc(O)c2ncn([C@H]3C=C(F)[C@@H](CO)S3)c2n1 |  |  | > 100 µM | > 100 µM | > 100 µM | > 100 µM | 23.4 µM |
| O=c1ccn([C@@H]2C=C(F)[C@H](CO)S2)c(=O)[nH]1 |  |  | > 100 µM | > 100 µM | > 100 µM | > 100 µM | > 100 µM |
| Nc1nc(O)c2ncn([C@@H]3C=C(F)[C@H](CO)S3)c2n1 |  |  | > 100 µM | > 100 µM | > 100 µM | > 100 µM | 43.9 µM |
| Nc1ccn([C@@H]2C=C(F)[C@H](CO)S2)c(=O)n1 | > 100 µM | 1.7 µM | 1.7 µM | > 100 µM | > 100 µM | > 100 µM | 0.13 µM |
| OC[C@H]1S[C@@H](n2cnc3c(O)ncnc32)C=C1F |  |  | > 100 µM | > 100 µM | > 100 µM | > 100 µM | > 100 µM |
| Nc1ncnc2c1ncn2[C@H]1C=C(F)[C@@H](CO)S1 |  |  | > 100 µM | > 100 µM | > 100 µM | > 100 µM | > 100 µM |
| O=c1ccn([C@H]2C=C(F)[C@@H](CO)S2)c(=O)[nH]1 |  |  | > 100 µM | > 100 µM | > 100 µM | > 100 µM | > 100 µM |
